Test results: PMC11303814 (Nature Communications, 2024)
Substitutions are numbered along the chain they refer to.

Key:
rP2X7-R125A = target: T1, rP2X7-R125A (Rattus norvegicus, UniProt Q64663, R125A); assay: TEVC dose response; type: cell-based; settings: read-out: EC50 (apparent affinity), mean ± SD, triplicate
T1 sequence (Q64663 1-595 R125A): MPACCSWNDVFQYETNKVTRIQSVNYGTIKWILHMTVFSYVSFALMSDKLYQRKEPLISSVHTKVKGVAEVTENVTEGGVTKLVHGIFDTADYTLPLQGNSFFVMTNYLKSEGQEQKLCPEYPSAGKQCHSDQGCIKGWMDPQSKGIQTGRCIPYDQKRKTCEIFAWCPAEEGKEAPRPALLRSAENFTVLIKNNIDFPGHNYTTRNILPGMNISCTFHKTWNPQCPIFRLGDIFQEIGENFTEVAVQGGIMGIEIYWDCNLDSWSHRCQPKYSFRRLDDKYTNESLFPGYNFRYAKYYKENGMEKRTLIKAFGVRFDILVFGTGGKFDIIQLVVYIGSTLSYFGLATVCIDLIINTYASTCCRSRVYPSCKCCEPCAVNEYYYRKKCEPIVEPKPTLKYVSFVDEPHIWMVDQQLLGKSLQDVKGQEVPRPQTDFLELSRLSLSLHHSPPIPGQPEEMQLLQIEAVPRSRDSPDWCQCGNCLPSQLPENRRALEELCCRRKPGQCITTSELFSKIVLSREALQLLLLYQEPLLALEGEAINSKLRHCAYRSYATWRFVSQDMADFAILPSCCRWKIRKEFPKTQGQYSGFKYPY
Summary of the method: (§1)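 TEVC was run on Xenopus oocytes ~20 h after injection of wild-type or mutant rP2X7 mRNA, in pH 7.4 HEPES buffer with 0.1 mM flufenamic acid. Receptors were facilitated at 100 µM before recording. Dilution series: ATP 1.5 mM–2 µM (7 points), BzATP 300–0.14 µM (8 points). Responses were normalized to the largest concentration, fitted by nonlinear regression for EC50, and averaged across triplicates (mean ± SD).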

human P2X3 = settings: cited from earlier work
rP2X7-Q143A/I214A = target: T2, rP2X7-Q143A/I214A (Rattus norvegicus, UniProt Q64663, I214A/Q143A); assay: TEVC dose response; type: cell-based; settings: read-out: EC50 (apparent affinity), mean ± SD, triplicate
T2 sequence (Q64663 1-595 Q143A/I214A): T1 sequence (Q64663 1-595 R125A) with A125R, Q143A, I214A
Summary of the method: as §1

zebra fish P2X4 = settings: cited from earlier work
[1] = target: T3, full-length wild-type rP2X7 (Rattus norvegicus, UniProt Q64663); assay: TEVC dose response; type: cell-based; settings: WT rP2X7, TEVC
T3 sequence (Q64663 1-595): T1 sequence (Q64663 1-595 R125A) with A125R
Summary of the method: as §1

For Nc1ncnc2c1ncn2[C@@H]1O[C@H](COP(=O)(O)OP(=O)(O)OP(=O)(O)O)[C@@H](O)[C@H]1O [ATP], the EC50 (rP2X7-R125A) is listed as 41 ± 14 µM, the Kd (human P2X3) is listed as 0.0028 ± 0.0001 µM and the EC50 (rP2X7-Q143A/I214A) is listed as 290 ± 20 µM. The Kd (zebra fish P2X4) was 0.0116 ± 0.0017 µM.

With BzATP the EC50 (rP2X7-R125A) was 5 ± 1 µM, the “higher apparent affinity than ATP (EC50 ratio)” value [1] was ~ 28 fold and the EC50 (rP2X7-Q143A/I214A) was 49 ± 4 µM.
